Screening results deposited in PubChem by The Scripps Research Institute Molecular Screening Center.
OXTR potentiate: potentiates the human oxytocin receptor response. P30559. 0.061% of 320,000 active. CHO-OTR cells, Fluo-8 calcium fluorescence, potentiator mode; 0% = oxytocin EC15, 100% = EC100. activation, % at 3 µM;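 active means activation above that plate's cutoff, the mean activation of tested compounds plus 3 SD, cut at about 6.6% in these data, passing the limit was not always enough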;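 further: 100% uses oxytocin at 75 nM as the full agonist control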
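Replication – single well per compound, singlicate · Assay system – CHO cell line stably expressing human OTR · Timing – 6 min pre-incubation, 100 s read · Measure – normalized max/min fluorescence ratio, % activation · Doses – 3.0 µM, one dose · Detection – Fluo-8 calcium dye fluorescence · Probe or stimulus – oxytocin near EC15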
TAAR1 agonist: human TAAR1 agonism; Q96RJ0; CHO RD-HGA16 TAAR1, Fluo-8 calcium fluorescence; vehicle wells 0%, saturating PEA agonist 100%; activation, % at 3 µM; 0.99% of 360,000 active; AID 624467;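 active means activation above the mean activation of all test compounds in the run plus 3 SD, cut at about 38% in these data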
Target sequence (Q96RJ0 whole entry, looked up): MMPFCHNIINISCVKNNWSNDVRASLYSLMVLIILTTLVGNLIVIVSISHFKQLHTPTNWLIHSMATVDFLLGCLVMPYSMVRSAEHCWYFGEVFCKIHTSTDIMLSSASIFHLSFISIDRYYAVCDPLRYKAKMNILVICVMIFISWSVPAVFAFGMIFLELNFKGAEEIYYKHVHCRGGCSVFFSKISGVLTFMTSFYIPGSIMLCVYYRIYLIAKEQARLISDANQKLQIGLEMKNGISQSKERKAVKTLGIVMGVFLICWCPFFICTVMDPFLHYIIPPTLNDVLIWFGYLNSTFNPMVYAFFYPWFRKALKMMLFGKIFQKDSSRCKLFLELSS
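Assay system: CHO-derived RD-HGA16 cells with stable Gα16 and human TAAR1; timing: 17-24 h seeding, 75 min 37 °C dye, 30 min RT; read-out: % activation from peak over basal fluorescence ratio, DMSO-to-PEA scaled; measured by: kinetic Fluo-8 calcium fluorescence; benchmarks: low control DMSO, high control PEA (EC100); doses: 3 µM single concentration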
TAAR1 antagonist: human TAAR1 antagonism | AID 624466 | Q96RJ0 | CHO RD-HGA16 TAAR1, Fluo-8 calcium fluorescence, antagonist | inhibition, % at 3 µM | 1.5% of 360,000 active;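 active means inhibition above a per-plate cutoff, the mean inhibition of test compounds on that plate plus 3 SD, cut at about 49% in these data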;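 further: 0% = DMSO plus EC80 beta-PEA response and 100% = DMSO alone without agonist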
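System: RD-HGA16 CHO cells with stable hTAAR1 and Gα16 | Probe or stimulus: EC80 β-phenethylamine stimulus | Dosing: 3 µM, single point | Times: Dye loading 75 min at 37 °C, then 30 min room temperature | Measured by: Fluo-8 calcium-sensitive fluorescence | Read-out basis: % inhibition of agonist calcium response | Replicates: n of 1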
V1R ag counter: counter-screen for oxytocin receptor agonists: human V1a receptor agonists; activation, % at 3 µM; 0.25% of 320,000 active; CHO-V1R cells, Fluo-8 calcium fluorescence, agonist mode; 0% DMSO, 100% 3 nM vasopressin; P37288;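 active means activation above the mean activation of all tested compounds plus 3 SD, per screening run, cut at about 20% in these data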;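 further: signal is peak over basal fluorescence ratio across a 100 second FLIPR read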
OXTR ag: activates the human oxytocin receptor. CHO-OTR cells, Fluo-8 calcium fluorescence; normalized: DMSO 0%, oxytocin 100%. 0.32% of 320,000 active. activation, % at 3 µM. P30559;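 active means activation above the mean of all tested compounds plus 3 SD, cutoff set per screening run, cut at about 20% in these data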;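 further: peak over basal fluorescence ratio from a 100 s FLIPR kinetic read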
nonsel antag count: counter-screen for TAAR1 antagonists: nonselective antagonists | inhibition, % at 3 µM | 77% of 2,400 active | shares compounds with TAAR1 antagonist | counterscreen cell line, calcium fluorescence, antagonist mode | AID 651780; in the data active means inhibition above about 22%;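 further: CHO-Ga16 host cells stimulated with ATP at an EC80 level; 0% = agonist EC80 plus vehicle and 100% = vehicle without agonist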
TAAR1 antag conf: human TAAR1 antagonism, confirmed; shares compounds with TAAR1 antagonist; TAAR1-expressing cells, fluorescence antagonist read-out; inhibition, % at 3 µM; 40% of 2,400 active; in the data active means inhibition above about 49%;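 further: CHO-Ga16 host cells challenged with agonist PEA near its EC80; 0% = agonist at EC80 plus vehicle and 100% = vehicle with no agonist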
Ga16 ag counter: nonselective Ga16 agonism, counter-screen; shares compounds with TAAR1 antagonist; Ga16-expressing cells, calcium fluorescence, agonist counterscreen; activation, % at 3 µM; 18% of 2,400 active; AID 651953; in the data active means activation above about 12%;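 further: 0% = vehicle wells and 100% = saturating stimulus response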
TAAR1 ag counter: TAAR1 agonism, antagonist counter-screen | shares compounds with TAAR1 antagonist | hTAAR1 cell line, fluorescence activation, agonist mode | activation, % at 3 µM | 2% of 2,400 active | AID 651955; in the data active means activation above about 37%;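 further: CHO cells stably expressing TAAR1 with calcium dye readout; 0% = DMSO vehicle and 100% = full agonist response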
Starred values were filed as active, the others as inactive; / = no result shown. Most compounds without a hit are left out; they make up all but 2.3% or so of the library.

SMILES	OXTR potentiate	TAAR1 agonist	TAAR1 antagonist	V1R ag counter	OXTR ag	nonsel antag count	TAAR1 antag conf	Ga16 ag counter	TAAR1 ag counter
Cc1nc2ccc(NC(=O)c3ccc(S(=O)(=O)N(C)c4ccccc4)cc3)cc2s1	-12	21	59*	8	5	33*	53*	11	6
Cc1cc(C(=O)COC(=O)c2ccc(F)cc2F)c(C)n1C1CC1	-5	15	-12	2	-1	/	/	/	/
CC1CCCC(C)N1C(=O)CSc1nnc(-c2ccco2)n1C (centres undefined)	1	2	13	-1	1	/	/	/	/
CC(=O)c1ccccc1NC(=O)COC(=O)c1cc(C)oc1C	-3	34	54*	0	-2	4	10	0	5
CCOc1cc(C(=S)N2CCOCC2)ccc1OC(=O)c1cccc(C)c1	-9	9	66*	0	-2	31*	48	5	1
CC(C)COc1cccc(-c2cc(C(=O)N/N=C/c3ccncc3)c3ccccc3n2)c1	/	3	61*	/	/	8	27	6	18
CCOC(=O)C1=C(C)NC(C)=C(C(=O)OCC)C1C(=O)OCC(N)=O	-2	0	-15	0	1	/	/	/	/
COc1ccc(C(=O)Nc2cccc(NC(C)=O)c2)cc1OC	-1	3	-12	0	0	/	/	/	/
Cc1cc(C(=O)Nc2cccc(NC(=O)c3ccco3)c2)ccc1[N+](=O)[O-]	/	11	58*	/	/	14	26	8	4
O=C(Nc1ccccc1OC(=O)c1ccc(Cl)cc1)c1ccc(Cl)cc1	-6	0	54*	0	-2	-2	53*	1	9
O=C(Nc1cccc(-c2csc(Nc3ccccc3)n2)c1)c1cc([N+](=O)[O-])cc(C(F)(F)F)c1	-8	1	55*	0	-1	15	29	2	2
CCC(C)Sc1ccc(-c2nc3ccc(C)cn3c2NCc2ccccc2)cc1 (centres undefined)	-9	6	72*	0	-2	39*	57*	5	8
CCCN1C(=O)/C(=C/c2c(NCCCOCC)nc3c(C)cccn3c2=O)SC1=S	/	9	-4	/	/	/	/	/	/
Cc1noc(C)c1NC(=O)N(C)C[C@H]1Oc2ccc(NS(=O)(=O)c3ccc(F)cc3)cc2C(=O)N([C@H](C)CO)C[C@@H]1C	-6	4	-6	0	0	/	/	/	/
CCOc1ccc(-c2nnn(CC(=O)N3CCCC(C)C3)n2)cc1 (centres undefined)	4	2	1	2	0	/	/	/	/
c1cc(-c2cc3nc(NCC4CC4)ccn3n2)ccc1OCCN1CCOCC1	/	9	42	/	/	/	/	/	/
CC(C)(C)OC(=O)NCc1ccc(NC(=O)c2nc[nH]c2C(=O)NCCNC(=O)c2[nH]cnc2C(=O)Nc2ccc(CNC(=O)OC(C)(C)C)cc2)cc1	-4	/	/	2	2	/	/	/	/
CC(C)[C@H](NC(=O)c1ccccc1)C(=O)OCc1nc2scc(-c3ccccc3)c2c(=O)[nH]1	-6	13	73*	9	3	36*	55*	11	14
CCc1nc2c(OCc3ccccc3C)cccn2c1N(C)C(=O)C(C)C	/	-1	-10	/	/	/	/	/	/
O=C(CCc1nc2ccccc2c(=O)[nH]1)N1CCN(S(=O)(=O)c2ccc(Cl)c(C(F)(F)F)c2)CC1	-1	17	62*	-1	-1	39*	50*	16*	14
Cc1ccccc1NC(=O)NC1CCCCC1C (centres undefined)	-3	6	-7	0	0	/	/	/	/
CCn1cnc2sc(C(=O)N(Cc3ccc(N(C)C)cc3)Cc3ccco3)c(C)c2c1=O	-28	24	54*	0	-2	23*	38	7	14
COc1ccc(CCC(=O)OCC(=O)NC(=O)c2ccc(Cl)cc2)cc1	-4	4	-5	5	4	/	/	/	/
CN1C(=O)NC(c2ccccc2[N+](=O)[O-])C2=C1CCCC2=O (centres undefined)	-12	8	-1	6	11	/	/	/	/
C=CC[C@H](CC(=O)N(CCO)Cc1ccccc1)C(=O)N[C@@H](COC(=O)[C@H](CC=C)CC(=O)OC(C)(C)C)Cc1c[nH]c2ccccc12	-9	14	69*	0	-1	30*	42	5	3
SMILES	OXTR potentiate	TAAR1 agonist	TAAR1 antagonist	V1R ag counter	OXTR ag	nonsel antag count	TAAR1 antag conf	Ga16 ag counter	TAAR1 ag counter
CC1(C)C(=O)Nc2ccccc2N1C(=O)COC(=O)/C=C/c1ccc(OC(F)F)cc1	-10	21	57*	0	-1	31*	46	12*	10
CCN(C[C@H]1N[C@@](CC)(C(=O)OC)[C@H]2C(=O)N(Cc3ccccc3)C(=O)[C@@H]12)C(=O)c1ccc(F)cc1	-5	13	47	0	0	/	/	/	/
Cn1c(C(=O)Nc2ccc3c(c2)OCCO3)cc2c(=O)n(C)c3ccccc3c21	-8	3	52*	4	-1	10	35	8	13
COc1ccc(-c2nc(C#N)c(NCc3ccccc3Cl)o2)cc1	-7	16	53*	-1	-1	4	7	1	6
COc1ccc(Nc2nc(-c3ccccc3)nc3ccccc23)cc1S(=O)(=O)N1CCOCC1	-10	22	72*	1	1	35*	57*	13*	11
COc1ccc(CCNC(=O)c2ccc(Cl)c(S(=O)(=O)N(C)c3ccccc3)c2)cc1	-8	12	57*	6	4	33*	44	9	3
O=C(N/N=C/c1cccc(O)c1)c1ccc(COc2cccc3cccnc23)cc1	-14	19	10	1	0	/	/	/	/
Cc1nc2ccc3nc(NC(=O)C4COc5ccccc5O4)sc3c2s1 (centres undefined)	-5	1	61*	1	0	29*	30	2	1
N#Cc1ccc(CSc2nnc(NC(=O)C3CC(=O)N(c4ccc5c(c4)OCCO5)C3)s2)cc1 (centres undefined)	-7	/	/	1	0	/	/	/	/
O=[N+]([O-])c1ccc2cc[nH]c2c1	/	0	-2	/	/	/	/	/	/
CCn1ccnc1CNC(=O)C1CCC(=O)N(Cc2ccccc2F)C1 (centres undefined)	0	3	-31	2	-1	/	/	/	/
